# According to ChEMBL document CHEMBL2177069, “Novel peptidomimetic compounds containing redox active chalcogens and quinones as potential anticancer agents” (Eur J Med Chem, 2012):
# Tests used:
# DU-145 = test: Cytotoxicity against human DU145 cells; assay type: functional
# Saccharomyces cerevisiae [1] = test: Growth inhibition of UFD2-deficient Saccharomyces cerevisiae YDL190C mutant at 20 ug/disc after 24 to 48 hrs by agar diffusion assay; assay type: functional; conditions: read-out: DIZ
# Method in brief: (§1)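 S. cerevisiae deletion mutants or wild type grown on YPD, seeded into liquid agar medium at an optical density of 0.1. 6 mm paper discs soaked with methanolic compound solution were placed on the plates and incubated at 30 °C. Growth was checked after 1 and 2 days, and the inhibition zone diameter was recorded in mm.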
# Saccharomyces cerevisiae [2] = test: Growth inhibition of COX17-deficient Saccharomyces cerevisiae YLL009C mutant at 20 ug/disc after 24 to 48 hrs by agar diffusion assay; assay type: functional; conditions: read-out: DIZ; method in brief: as §1
# Saccharomyces cerevisiae [3] = test: Growth inhibition of RCK1-deficient Saccharomyces cerevisiae YGL158W mutant at 20 ug/disc after 24 to 48 hrs by agar diffusion assay; assay type: functional; conditions: read-out: DIZ; method in brief: as §1
# Saccharomyces cerevisiae [4] = test: Growth inhibition of POS5-deficient Saccharomyces cerevisiae YPL188W mutant at 20 ug/disc after 24 to 48 hrs by agar diffusion assay; assay type: functional; conditions: read-out: DIZ; method in brief: as §1
# Saccharomyces cerevisiae [5] = test: Growth inhibition of WSC4-deficient Saccharomyces cerevisiae YHL028W mutant at 20 ug/disc 24 to 48 hrs by agar diffusion assay; assay type: functional; conditions: read-out: DIZ; method in brief: as §1
# Saccharomyces cerevisiae [6] = test: Growth inhibition of PST2-deficient Saccharomyces cerevisiae YDR032C mutant at 20 ug/disc 24 to 48 hrs by agar diffusion assay; assay type: functional; conditions: read-out: DIZ; method in brief: as §1
# Saccharomyces cerevisiae [7] = test: Growth inhibition of SOD2-deficient Saccharomyces cerevisiae YHR008C mutant at 20 ug/disc 24 to 48 hrs by agar diffusion assay; assay type: functional; conditions: read-out: DIZ; method in brief: as §1
# Saccharomyces cerevisiae [8] = test: Growth inhibition of wild type Saccharomyces cerevisiae BY4741 at 20 ug/disc after 24 to 48 hrs by agar diffusion assay; assay type: functional; conditions: read-out: DIZ; method in brief: as §1
# [9] = Cytotoxicity against human PHF cells after 24 hrs by MTT assay; assay type: cell-based
# Method in brief: (§2)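 MTT assay. Cells were seeded at 50,000 cells/mL in medium with 10% fetal calf serum and grown for two days at 37 °C, 10% CO2. Serial dilutions of compound were then added for 24 h. MTT was added (final 0.5 mg/mL) for 2 h, and the formazan was pelleted, washed, dissolved in isopropanol with 0.4% HCl and read at 590 nm. IC50 is the concentration giving 50% of untreated-control absorbance, taken from dose-response curves; mean of two parallel experiments.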
# HUVEC = test: Cytotoxicity against human HUVEC cells after 24 hrs by MTT assay; assay type: cell-based; method in brief: as §2
# A-431 = test: Cytotoxicity against human A431 cells after 24 hrs by MTT assay; assay type: functional, cell-based; conditions: A-431, 24 h; method in brief: as §2
# Hs-578T = test: Cytotoxicity against human Hs578T cells; assay type: functional
# MCF7 = test: Cytotoxicity against human MCF7 cells; assay type: functional
# UO-31 = test: Cytotoxicity against human UO31 cells; assay type: functional
# PC-3 = test: Cytotoxicity against human PC3 cells; assay type: functional
# SN12C = test: Cytotoxicity against human SN12C cells; assay type: functional
# RXF 393 = test: Cytotoxicity against human RXF393 cells; assay type: functional
# NCI/ADR-RES = test: Cytotoxicity against human NCI/ADR-RES cells; assay type: functional
# OVCAR-5 = test: Cytotoxicity against human OVCAR5 cells; assay type: functional
# IGROV-1 = test: Cytotoxicity against human IGROV1 cells; assay type: functional
# UACC-62 = test: Cytotoxicity against human UACC62 cells; assay type: functional
# SK-MEL-5 = test: Cytotoxicity against human SK-MEL-5 cells; assay type: functional
# SK-MEL-28 = test: Cytotoxicity against human SK-MEL-28 cells; assay type: functional
# SK-MEL-2 = test: Cytotoxicity against human SK-MEL-2 cells; assay type: functional
# MDA-MB-435 = test: Cytotoxicity against human MDA-MB-435 cells; assay type: functional
# Malme-3M = test: Cytotoxicity against human MALME-3M cells; assay type: functional
# M14 = test: Cytotoxicity against human M14 cells; assay type: functional
# SNB-75 = test: Cytotoxicity against human SNB75 cells; assay type: functional
# SNB-19 = test: Cytotoxicity against human SNB19 cells; assay type: functional
# SF-295 = test: Cytotoxicity against human SF295 cells; assay type: functional
# SW-620 = test: Cytotoxicity against human SW620 cells; assay type: functional
# KM12 = test: Cytotoxicity against human KM12 cells; assay type: functional
# HCT-15 = test: Cytotoxicity against human HCT15 cells; assay type: functional
# NCI-H522 = test: Cytotoxicity against human NCI-H522 cells; assay type: functional
# NCI-H460 = test: Cytotoxicity against human NCI-H460 cells; assay type: functional
# HOP-92 = test: Cytotoxicity against human HOP92 cells; assay type: functional
# NCI-H226 = test: Cytotoxicity against human NCI-H226 cells; assay type: functional
# A549 = test: Cytotoxicity against human A549 cells; assay type: functional
# HOP-62 = test: Cytotoxicity against human HOP62 cells; assay type: functional
# MOLT-4 = test: Cytotoxicity against human MOLT4 cells; assay type: functional
structure (smiles),measurement,setting,value
CC1=C([Se]CC(OC(=O)[C@@H](CO)NC(=O)OC(C)(C)C)C(=O)NC(C)(C)C)C(=O)c2ccccc2C1=O (stereo partly drawn),GI50,DU-145,1910 nM
same,LC50,DU-145,6.03 µM
same,TGI,DU-145; read-out: pTGI (converted),3.39 µM
same,zone of inhibition at 20 µg/disc,Saccharomyces cerevisiae [1],13 mm
same,zone of inhibition at 20 µg/disc,Saccharomyces cerevisiae [2],13 mm
same,zone of inhibition at 20 µg/disc,Saccharomyces cerevisiae [3],18 mm
same,zone of inhibition at 20 µg/disc,Saccharomyces cerevisiae [4],11 mm
same,zone of inhibition at 20 µg/disc,Saccharomyces cerevisiae [5],19 mm
same,zone of inhibition at 20 µg/disc,Saccharomyces cerevisiae [6],11 mm
same,zone of inhibition at 20 µg/disc,Saccharomyces cerevisiae [7],19 mm
same,zone of inhibition at 20 µg/disc,Saccharomyces cerevisiae [8],0 mm
same,IC50,[9],7 µM
same,IC50,HUVEC,3000 nM
same,IC50,A-431,2000 nM
same,GI50,Hs-578T,2820 nM
same,LC50,Hs-578T,> 100 µM
same,GI50,MCF7,1740 nM
same,LC50,MCF7,8.91 µM
same,TGI,MCF7; read-out: pTGI (converted),3.98 µM
same,GI50,UO-31,1450 nM
same,LC50,UO-31,6.03 µM
same,TGI,UO-31; read-out: pTGI (converted),2950 nM
same,GI50,PC-3,1350 nM
same,LC50,PC-3,6.03 µM
same,TGI,PC-3; read-out: pTGI (converted),2820 nM
same,GI50,SN12C,1860 nM
same,LC50,SN12C,6.31 µM
same,TGI,SN12C; read-out: pTGI (converted),3.39 µM
same,GI50,RXF 393,1860 nM
same,LC50,RXF 393,5.75 µM
same,TGI,RXF 393; read-out: pTGI (converted),3.31 µM
same,GI50,NCI/ADR-RES,1620 nM
same,TGI,NCI/ADR-RES; read-out: pTGI (converted),3.09 µM
same,GI50,OVCAR-5,2090 nM
same,LC50,OVCAR-5,6.61 µM
same,TGI,OVCAR-5; read-out: pTGI (converted),3.72 µM
same,GI50,IGROV-1,1660 nM
same,LC50 (concentration killing 50% of cells),IGROV-1,6.46 µM
same,TGI,IGROV-1; read-out: pTGI (converted),3.24 µM
same,GI50,UACC-62,1660 nM
same,LC50,UACC-62,5.62 µM
same,TGI,UACC-62; read-out: pTGI (converted),3.02 µM
same,GI50,SK-MEL-5,1580 nM
same,LC50,SK-MEL-5,5.5 µM
same,TGI,SK-MEL-5; read-out: pTGI (converted),2950 nM
same,GI50,SK-MEL-28,2040 nM
same,LC50,SK-MEL-28,6.17 µM
same,TGI,SK-MEL-28; read-out: pTGI (converted),3.55 µM
same,GI50,SK-MEL-2,2190 nM
same,LC50,SK-MEL-2,9.55 µM
same,TGI,SK-MEL-2; read-out: pTGI (converted),4.57 µM
same,GI50,MDA-MB-435,2000 nM
same,LC50,MDA-MB-435,8.32 µM
same,TGI,MDA-MB-435; read-out: pTGI (converted),4.07 µM
same,GI50,Malme-3M,2040 nM
same,LC50,Malme-3M,6.92 µM
same,TGI,Malme-3M; read-out: pTGI (converted),3.8 µM
same,GI50,M14,1660 nM
same,LC50,M14,5.62 µM
same,TGI,M14; read-out: pTGI (converted),3.02 µM
same,GI50,SNB-75,1290 nM
same,LC50,SNB-75,5.13 µM
same,TGI,SNB-75; read-out: pTGI (converted),2570 nM
same,GI50,SNB-19,661 nM
same,LC50,SNB-19,4.9 µM
same,TGI,SNB-19; read-out: pTGI (converted),2000 nM
same,GI50,SF-295,316 nM
same,LC50,SF-295,22.4 µM
same,TGI,SF-295; read-out: pTGI (converted),1050 nM
same,GI50,SW-620,1780 nM
same,LC50,SW-620,6.31 µM
same,TGI,SW-620; read-out: pTGI (converted),3.31 µM
same,GI50,KM12,1510 nM
same,LC50,KM12,5.5 µM
same,TGI,KM12; read-out: pTGI (converted),2880 nM
same,GI50,HCT-15,2000 nM
same,LC50,HCT-15,7.94 µM
same,TGI,HCT-15; read-out: pTGI (converted),3.98 µM
same,GI50,NCI-H522,1580 nM
same,LC50,NCI-H522,6.17 µM
same,TGI,NCI-H522; read-out: pTGI (converted),3.16 µM
same,GI50,NCI-H460,457 nM
same,LC50,NCI-H460,7.41 µM
same,TGI,NCI-H460; read-out: pTGI (converted),1780 nM
same,GI50,HOP-92,1860 nM
same,LC50 (50% lethal concentration),HOP-92,6.31 µM
same,TGI,HOP-92; read-out: pTGI (converted),3.39 µM
same,GI50,NCI-H226,1950 nM
same,CC50,NCI-H226; read-out: pLC50 (the source's name) (converted),9.12 µM
same,TGI,NCI-H226; read-out: pTGI (converted),4.17 µM
same,GI50,A549,1820 nM
same,LC50,A549,89.1 µM
same,TGI,A549; read-out: pTGI (converted),9.33 µM
same,GI50,HOP-62,525 nM
same,LC50,HOP-62,4.37 µM
same,TGI,HOP-62; read-out: pTGI (converted),1860 nM
same,GI50,MOLT-4,447 nM
same,LC50,MOLT-4,> 100 µM
